Bioassay records from PubChem BioAssay.
Most compounds without a hit are left out; they make up all but 2.7% or so of the library.
ARFGAP1 inh: inhibitors of rat ARFGAP1; Arfgap1-stimulated ARF1 GTP hydrolysis, GDP FP detection; Q62848; inhibition, % at 16.5 µM; AID 651572; 0.26% of 360,000 active;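 active means inhibition above a per-plate limit, mean inhibition of low control wells plus 3 SD, cut at about 25% in these data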;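 further: 0% = DMSO wells with enzyme and 100% = wells lacking Arfgap1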
Target sequence (Q62848 1-136 limits assumed): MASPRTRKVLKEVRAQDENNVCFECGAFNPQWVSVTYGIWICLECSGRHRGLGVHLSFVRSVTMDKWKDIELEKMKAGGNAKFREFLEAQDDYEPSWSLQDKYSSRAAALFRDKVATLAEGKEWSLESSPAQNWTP
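Assay system: Rat Arfgap1 GAP domain (His6, aa 1-136), purified enzyme | Buffer or medium: HEPES 25 mM pH 7.5, NaCl 150 mM, MgCl2, DTT | Schedule: GTP hydrolysis reaction 2 h at 25 °C | Signal: FP of antibody-bound GDP Alexa 633 tracer, ex 620/em 688 nm | Measure: Percent inhibition of Arfgap1-stimulated GTP hydrolysis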
pPAFAH inh: pPAFAH (human) enzyme inhibition; Q13093; recombinant pPAFAH, FP-rhodamine probe fluorescence polarization; inhibition, % at 3.39 µM; 1.5% of 330,000 active;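 active means inhibition above the mean inhibition across the screen plus 3 SD, cut at about 25% in these data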;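 further: inhibitors block binding of the rhodamine activity-based probe so polarization drops; 0% = enzyme with DMSO and 100% = wells lacking pPAFAH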
PAFAH1B3 inh: blocks human PAF acetylhydrolase 1B catalytic subunit 3. AID 492972. inhibition, % at 3.39 µM. Q15102. recombinant PAFAH1B3, FP-rhodamine probe, fluorescence polarization. 0.28% of 340,000 active;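 active means inhibition above the screen-wide average of all tested compounds plus 3 SD, cut at about 25% in these data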;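 further: 0% = enzyme with DMSO only and 100% = wells lacking PAFAH1B3 protein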
PAFAH2 FP inh: PAFAH2 (human) inhibition; Q99487; recombinant PAFAH2, FP-rhodamine activity probe, fluorescence polarization; inhibition, % at 3.39 µM; 0.99% of 340,000 active;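 active means inhibition above the mean over all tested compounds plus 3 SD, cut at about 30% in these data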;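 further: inhibitors block probe labeling of enzyme so polarization drops; 0% = enzyme with DMSO and 100% = wells lacking PAFAH2 protein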
ASAP1 GAP inh: ASAP1 ArfGAP inhibition. inhibition, % at 16.5 µM. Q9ULH1. ASAP1-stimulated ARF1 GTP hydrolysis, GDP FP detection. 0.19% of 360,000 active. AID 624377; in the data active means inhibition above about 25%;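 further: 0% = vehicle with enzyme and substrate and 100% = no enzyme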
Target sequence (Q9ULH1 325-724 limits assumed): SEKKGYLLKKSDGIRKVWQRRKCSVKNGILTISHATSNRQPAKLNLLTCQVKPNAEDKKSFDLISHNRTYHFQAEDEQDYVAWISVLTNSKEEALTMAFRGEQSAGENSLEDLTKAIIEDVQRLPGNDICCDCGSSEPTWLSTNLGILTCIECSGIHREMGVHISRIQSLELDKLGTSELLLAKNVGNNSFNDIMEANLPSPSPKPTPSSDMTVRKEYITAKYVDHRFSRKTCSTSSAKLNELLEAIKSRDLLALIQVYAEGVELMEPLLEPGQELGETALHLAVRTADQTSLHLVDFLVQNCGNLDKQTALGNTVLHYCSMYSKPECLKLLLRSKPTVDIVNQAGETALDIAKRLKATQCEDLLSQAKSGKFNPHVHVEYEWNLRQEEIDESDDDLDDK
PAFAH1B2 FP inh: inhibitors of human PAFAH1B2; P68402; recombinant PAFAH1B2, FP-rhodamine activity probe, fluorescence polarization; inhibition, % at 3.39 µM; 1.2% of 340,000 active; AID 492953;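 active means inhibition above the mean of all tested compounds plus 3 SD, cut at about 24% in these data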;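 further: 0% = enzyme with DMSO and 100% = wells lacking PAFAH1B2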
ASAP1 GAP conf: confirmation of human ASAP1 inhibitors | ASAP1-stimulated Arf1 GTPase, GDP fluorescence polarization | inhibition, % at 16.5 µM | 37% of 620 active | shares compounds with ASAP1 GAP inh;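 active means mean inhibition over triplicates exceeds the hit threshold derived for the earlier primary screening run, cut at about 25% in these data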
* hit, by the source's call; x = no result given.

SMILES | ARFGAP1 inh | pPAFAH inh | PAFAH1B3 inh | PAFAH2 FP inh | ASAP1 GAP inh | PAFAH1B2 FP inh | ASAP1 GAP conf
NS(=O)(=O)c1ccc(NC(=O)CN2CCN(S(=O)(=O)c3ccc(F)cc3)CC2)cc1 | -1 | 2 | 4 | -2 | -16 | 3 | x
CCOC(=O)c1ccc(Oc2cn[nH]c2-c2ccc(O)cc2O)cc1 | 10 | 14 | 7 | -6 | 27* | 4 | 20
C/C(NCCc1ccc(O)cc1)=C1/CCOC1=O | -2 | x | x | x | 10 | x | x
COC(=O)N/N=C/c1cc(Br)ccc1O | 9 | 4 | 3 | 6 | 6 | 3 | x
Cc1ccc(C(=O)OCC(=O)NC2CCCC(C)C2C)s1 (stereo not drawn) | -3 | x | x | x | -8 | x | x
O=C(OCc1nnc(-c2ccccc2)o1)c1cccnc1Cl | 4 | 1 | 3 | 21 | 0 | 3 | x
O=C(COC(=O)C1CC1)Nc1cccc(Cl)c1 | 1 | x | x | x | 9 | x | x
Cc1ccc(-n2nc3c(c2NC(=O)c2ccco2)CS(=O)C3)cc1 (stereo not drawn) | -8 | -1 | 1 | -3 | 25* | 7 | -2
CC(=O)c1cccc(NC(=O)CSc2ccc(-c3ccc4c(c3)OCO4)nn2)c1 | -3 | -3 | 1 | 1 | 25* | 8 | 54*
CC1(C(=O)NCc2cccs2)Cc2c(-c3ccccc3)ccnc2O1 (stereo not drawn) | -1 | x | x | x | 5 | x | x
CC(C)C[C@@H]1COc2cc(NC3CC3)ccc2S(=O)(=O)N1 | 1 | x | x | x | 0 | x | x
Cc1nnc(-c2cccc(Br)c2)c2cn(-c3cccc(Br)c3)nc12 | 14 | 32* | -6 | 2 | 27* | -3 | 20
COc1ccc(CC(=O)OCC(=O)NNC(=O)c2ccccc2)cc1 | 4 | 18 | 10 | 6 | 5 | 1 | x
O=c1nccc(SCc2ccc(Cl)cc2Cl)[nH]1 | -6 | 5 | 7 | 2 | 13 | 13 | x
COc1ccc(N2C(=O)c3n[nH]c(C(C)C)c3C2c2ccc(C)cc2)cc1 (stereo not drawn) | -5 | x | x | x | -4 | x | x
COc1cc(C(C)=O)ccc1COc1ccc(C(=O)OCC(=O)NC2CCS(=O)(=O)C2)cc1OC (stereo not drawn) | 1 | 2 | 3 | 11 | 0 | 6 | x
O=C(NNS(=O)(=O)c1ccc(Cl)cc1)c1cc(-c2ccccc2)nc2ccccc12 | 5 | 9 | 1 | 0 | 28* | 60* | 15
CC(C)(C)OC(=O)C[C@@H]1C/C=C\C[C@@H](CC(=O)N(CCO)Cc2ccccc2)C(=O)NCCOC1=O | -4 | 3 | 3 | -7 | 13 | -1 | x
O=C(NCC[C@@H]1CC[C@@H](NS(=O)(=O)Cc2ccccc2)[C@@H](CO)O1)C1CC1 | 2 | x | x | x | 26* | x | -1
NC(Cc1ccc(C(F)(F)F)cc1)c1csc(Nc2ccc(C(=O)NCc3ccco3)cn2)n1 (stereo not drawn) | 12 | x | x | x | 28* | x | 13
COc1ccc2c(c1OC)C(=O)OC2CC(=O)c1ccc(O)c(O)c1 (stereo not drawn) | -10 | 5 | 15 | 13 | 144* | 4 | -1
CN(C)c1ccc(/C=C/c2ccc3ccccc3[n+]2C)cc1 | -2 | -5 | -21 | -29 | 10 | -9 | x
CCc1cccc2c(C(=O)CN3C(=O)NC(C)(c4cccc5ccccc45)C3=O)c[nH]c12 (stereo not drawn) | 14 | -10 | -15 | -33 | 32* | -9 | 28*
Cc1nc2ccccc2nc1N1CCCC1 | 6 | 1 | 7 | -6 | 31* | 3 | 3
COc1cccc(CNC(=O)[C@H]2CCCN2C(=O)[C@H]2CCCN2C(=O)N2CCCCC2)c1 | 7 | x | x | x | -18 | x | x
SMILES | ARFGAP1 inh | pPAFAH inh | PAFAH1B3 inh | PAFAH2 FP inh | ASAP1 GAP inh | PAFAH1B2 FP inh | ASAP1 GAP conf
N#Cc1ccc(OCCCN2CCC(C(O)(c3ccccc3)c3ccccc3)CC2)cc1 | -6 | x | x | x | 25* | x | -3
O=C(Nc1ccn(CCCNCc2ccccc2)c(=O)n1)OCc1ccccc1 | 15 | x | 7 | 9 | 2 | 6 | x
CN1CCN(c2ccc(S(=O)(=O)N3CCCCC3)cc2NC(=O)/C=C/c2ccc(OC(F)F)cc2)CC1 | 14 | 6 | -1 | -2 | 25* | 0 | 19
O=C(N[C@H](C(=O)N1CCC[C@H]1C(=O)NC1CCCC1)C1CCCCC1)c1ccc(Cl)c(Cl)c1 | 10 | x | x | x | 4 | x | x
O=C(Nc1ccn(CCCN(CCCn2ccc(NC(=O)OCc3ccccc3)nc2=O)CCc2cc3ccccc3[nH]2)c(=O)n1)OCc1ccccc1 | 19 | x | 13 | -1 | 30* | 1 | 16
COC(=O)CCCC1=CC2=CC(=O)C(C)(OC(=O)c3cccs3)C(=O)C2=CN1Cc1ccco1 (stereo not drawn) | -6 | 1 | 7 | 9 | 25* | 2 | 4
NC(Cc1ccc(C(F)(F)F)cc1)c1csc(Nc2ccc(C(=O)NCCCO)cn2)n1 (stereo not drawn) | 10 | x | x | x | -13 | x | x
COc1ccc(Cn2ccnc2SCC(=O)Nc2ccccc2OC)cc1 | -4 | 2 | 13 | -5 | 26* | -5 | 10
CCN(Cc1cc(OC)c(OC)c(OC)c1)S(=O)(=O)c1ccccc1Br | 12 | x | x | x | 23 | x | x
Cc1ccc(-c2cc(C(=O)N/N=C/c3c(C)nn(-c4ccccc4)c3C)n[nH]2)s1 | 17 | x | -21 | -23 | 26* | -4 | 34*
O=S(=O)(NCCc1ccccc1)c1cccc(S(=O)(=O)N2CCOCC2)c1 | -3 | 22 | 12 | 6 | -11 | 9 | x
CC(=O)Nc1ccc(Nc2ccc3c4c(cc(=O)n3C)-c3ccccc3C(=O)c24)cc1 | 14 | 9 | 3 | 8 | 15 | 3 | x
COc1ccc(OC)c(CN(CC(F)(F)F)S(=O)(=O)c2ccccc2Br)c1 | -4 | x | x | x | -4 | x | x
Nc1c(C(=O)NCc2ccc3c(c2)OCO3)c2nc3ccccc3nc2n1CCCN1CCOCC1 | 17 | 24 | 14 | 4 | 34* | 1 | 10
O=C(Nc1ccc2c(c1)OCCO2)C(c1ccncc1)n1c(=O)c(-c2cc3ccccc3[nH]2)nc2ccccc21 (stereo not drawn) | 8 | x | x | x | 33* | x | 16
COc1ccc([C@@H]2CC=C(C(=O)O)[C@H](c3ccc(C(C)(C)C)cc3)N2S(=O)(=O)c2ccc(C)cc2)cc1OC | 3 | 3 | -2 | -3 | 18 | 13 | x
Cc1ccc(/C=C2\Oc3c(ccc(O)c3CN3CCN(C)CC3)C2=O)cc1 | 11 | 6 | 5 | 26 | 7 | 1 | x
